This is a sample that favours compounds with a hit; in the whole collection about 3.5% have one here.
MrgX1 ag: activates human MrgX1 receptor signaling; Q96LB2; MrgX1-HEK293 cells, Fluo-4 calcium fluorescence, agonist mode; active compounds read high; B-score at 10 µM; hit rate 0.44% among 310,000; AID 588627;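 active = calcium response B-score plate-corrected fluorescence ratio at least 3 library SD, with starting fluorescence B-score inside 5 SD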
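Assay system: stable human MrgX1 HEK293 cell line. Quantity: 15,000 cells per well. Schedule: cells plated overnight, dye loaded 0.5 h 37 °C, 0.5 h room temperature. Detection: Fluo-4 NW calcium-flux fluorescence, kinetic read. Read-out basis: peak-minus-minimum fluorescence over baseline, converted to B scores. Control set: positive and negative control wells on each plate.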
RGS4 inh: human RGS4 inhibition | P49798 | hit rate 0.45% among 310,000 | HEK293 M3R/RGS4 inducible, Fluo-4 calcium flux; active compounds read high; triggered by carbachol at its EC20 | B-score at 10 µM | AID 463165;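 active = B-score, a plate-corrected calcium signal, over three deviations above library mean, with baseline fluorescence within five deviations of library mean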;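 note: RGS4 expression induced by doxycycline in cells with stable M3 receptor; B-score is computed from the integrated fluorescence ratio over baseline after carbachol; higher B-score means a larger calcium signal and so more RGS4 inhibition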
Target sequence (P49798 whole entry, looked up): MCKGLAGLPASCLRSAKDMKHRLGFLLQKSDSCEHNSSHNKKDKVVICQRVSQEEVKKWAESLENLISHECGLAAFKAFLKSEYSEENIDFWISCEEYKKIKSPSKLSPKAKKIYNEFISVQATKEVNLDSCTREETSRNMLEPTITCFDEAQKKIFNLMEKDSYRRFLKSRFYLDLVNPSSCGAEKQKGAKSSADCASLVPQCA
RGS4 act: potentiators or activators of RGS4; AID 463111; B-score at 10 µM; HEK293 M3R/inducible RGS4, carbachol calcium flux Fluo4; active compounds read low; hit rate 0.92% among 310,000;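 active = B-score of the integrated calcium signal more than 4 SD below the library mean, with starting fluorescence not abnormally high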;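 note: negative B-score means reduced calcium response which marks RGS4 activation or potentiation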
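test system = HEK293 cells with stable M3R and inducible RGS4 | schedule = recording 10 s baseline at 1 Hz, 100 s post-agonist | technique = Fluo4-AM (2 µM) calcium-flux fluorescence, kinetic read | measure = Agonist-evoked peak-minus-minimum fluorescence over baseline, integrated ratio, B score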
MrgX1 antag: antagonists of human MrgX1 receptor; MRGX1-HEK293 calcium flux, Fluo-4, BAM8-22 antagonism; active compounds read low; B-score at 10 µM; hit rate 1.3% among 310,000; AID 588676;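 active = calcium-response B-score plate-corrected more than 3 library SD below zero, starting fluorescence within 5 deviations, no agonist response on first addition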;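 note: peak minus trough fluorescence over baseline after final BAM8-22 challenge near maximal dose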
MrgX1 allo act: human MrgX1 positive allosteric modulation, primary screen. Q96LB2. MrgX1-HEK293, Fluo-4 calcium flux, FDSS; active compounds read high. B-score at 10 µM. hit rate 0.63% among 310,000;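 active = plate-corrected calcium response at least 3 library SD above typical, normal starting fluorescence, not activating the receptor alone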;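 note: compound read alongside a low EC10 to EC30 dose of BAM8-22 agonist; peak minus trough fluorescence over baseline measured at the second addition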
A number is an active result; i = inactive; nt = no result given.

SMILES | MrgX1 ag | RGS4 inh | RGS4 act | MrgX1 antag | MrgX1 allo act
COc1cc(OC)cc(C(=O)NNC(=O)NC2CCCCC2)c1 | i | i | i | -7 | i
CCCOc1ccc(C2C(C(=O)c3ccco3)=C(O)C(=O)N2CCCn2ccnc2)cc1 (stereo not given) | i | i | i | -7.5 | i
Cn1cc(C(=O)N/N=C/C2=C(N3CCOCC3)C(=C\c3ccccc3)/CC2)ccc1=O | i | i | i | i | i
COCCN(C(=S)Nc1cccc(C)c1)C(C)c1cccs1 (stereo not given) | i | i | i | i | i
CN1CCN(C(c2cccc(Cl)c2)c2ccccc2Cl)CC1 (stereo not given) | i | i | -7.98 | i | i
CS(=O)(=O)N(CC(=O)NCCSCc1ccco1)c1ccc(Cl)cc1 | i | i | i | i | i
Cc1ccc(-n2c(SCC(=O)NNC(=S)Nc3ccccc3)nc3ccccc3c2=O)cc1 | i | i | i | i | 7.4
O=C(C1CCC1)N1CCN(c2ccnc3cc(Cl)ccc23)CC1 | i | i | i | i | i
O=C(O)c1ccc(N=Nc2c(O)[nH]c3ccccc23)cc1 | i | i | i | i | i
COc1cc(/C=C2/N=C(c3ccccc3)OC2=O)c(F)cc1OCc1ccccc1 | i | i | i | -4.9 | i
Cc1nc(NC(=O)c2ccccc2)sc1-c1csc(Nc2cccc(F)c2)n1 | i | i | i | i | i
OCCCCNCc1ccc(OCc2ccccc2Cl)cc1 | i | i | -7.01 | i | i
CCOc1ccc(C2=C/C(=C/c3cccnc3)C(=O)O2)cc1 | i | i | i | i | 28
O=C(COC(=O)[C@H](Cc1ccccc1)N1C(=O)c2ccccc2C1=O)Nc1ccc2c(c1)OCO2 | i | i | i | i | i
O=[N+]([O-])c1ccc2nc(-c3ccc(Cl)cc3)[nH]c2c1 | i | i | i | -5.79 | i
Cc1ccc(NC(=O)CN2CCCCCC2)cc1[N+](=O)[O-] | i | i | i | i | i
Cc1cccc(C(=O)NNC(=S)NC(=O)c2ccccc2)c1 | 186 | i | i | i | i
C=CCNC(=S)/N=c1/ccccn1CCC | i | i | i | i | i
CC(OC(=O)/C(C#N)=C/c1ccc(N(C)C)cc1)C(=O)N(C)c1ccccc1 (stereo not given) | i | i | -7.2 | i | i
CCOc1ccc(-c2c(C)sc3nc[nH]c(=O)c23)cc1 | i | i | i | i | i
COc1cc(/C=C2\SC(=O)N(CC(=O)Nc3ccccc3F)C2=O)cc(Cl)c1O | i | i | i | -6.22 | i
CC(C)(C)c1cc(/C=N/NC(=O)C[n+]2ccccc2)cc(C(C)(C)C)c1O | i | i | -7.04 | i | i
O/N=C/c1cn(-c2ccccc2)nc1-c1ccc2c(c1)OCCO2 | i | i | i | i | i
O=[N+]([O-])c1ccc(CSc2nnc(SCc3ccccc3)s2)cc1 | i | i | -8.26 | i | i
CN1CCN(c2ccccc2NS(=O)(=O)c2ccc3c(c2)CCN3C(=O)C2CCC2)CC1 | i | i | -9.8 | i | i
SMILES | MrgX1 ag | RGS4 inh | RGS4 act | MrgX1 antag | MrgX1 allo act
O=C(NC(c1cccnc1)C(F)(F)F)c1cc(COc2ccc3c(c2)CCCC3)on1 (stereo not given) | i | i | -7.1 | i | i
CC(Oc1ccc(Cl)cc1Cl)c1nc(-c2ccc(NC(=O)c3ccco3)cc2)no1 (stereo not given) | i | i | i | -4.97 | i
Cc1ccc(SCc2c(C(=O)N/N=C/c3ccoc3)nnn2-c2nonc2N)cc1 | i | i | i | i | i
Cc1ccc(S(=O)(=O)N2[C@@H](c3ccccc3F)C(C(=O)O)=CC[C@H]2c2ccc3c(c2)OCO3)cc1 | i | nt | nt | i | 14.1
CCNC(=S)NNC(=O)C(c1ccccc1)c1ccccc1 | i | i | i | i | i
Cc1ccc2nc(N(CCCN(C)C)C(=O)c3ccc(S(=O)(=O)N4CCCCCC4)cc3)sc2c1 | i | i | i | i | i
N#C/C(=C\c1cccnc1)c1nc2c(s1)CCCC2 | i | i | i | -5.5 | i
CCCNc1nc(C)cc(-c2cc(-c3ccc(Cl)cc3)on2)n1 | i | i | i | i | i
Cc1nn(-c2ccccc2)c(Cl)c1/C=N/NC(=O)OC(C)(C)C | i | i | -7.99 | i | i
Cc1nc(S/C(=C/c2ccc(-c3cc(Cl)ccc3C)o2)C(=O)O)n[nH]1 | i | i | i | -5 | i
